What was measured:
SV40 [1] = conditions: ref Dobson, Mankouri and Whitehouse 2020; cited from earlier work
MCPyV = conditions: ref Dobson, Mankouri and Whitehouse 2020; cited from earlier work
JCPyV [2] = assay: JCPyV infection by ICW assay; type: cell-based, JC polyomavirus; conditions: for % JCPyV infection (ICW, TAg): MOI = 1 FFU/cell, 48 h, vs DMSO control (Fig. 2); for JCPyV infection (ICW validation of screen hits): cell type not stated, data not shown
JCPyV [3] = assay: JCPyV infection by FFU infectivity assay; type: cell-based, JC polyomavirus; conditions: 48 h, vs DMSO control
SV40 [4] = assay: SV40 infection by FFU infectivity assay; type: cell-based, simian virus 40; conditions: Vero cells, MOI = 1 FFU/cell, 48 h
BKPyV = BKPyV infection by FFU infectivity assay; type: cell-based, BK polyomavirus; conditions: Vero cells, MOI = 4 FFU/cell, 72 h
In short: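 Vero E6 cells at 70% confluence were pre-treated 1 h at 37°C with test compound in 10% DMEM (triplicate wells). Infection ran 2 h at 37°C without compound, then cells were refed with compound-containing DMEM for 72 h. Cells were PFA-fixed and stained for VP1 (1:40) with DAPI. % infection was VP1+ cells over DAPI+ cells per 20X field, 5 fields/well.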

SARS-CoV-2 [5] = type: cell-based; conditions: Vero cells, TCID50 = 0.025/cell, 24 h
SVGA cells = assay: MTS cell viability assay, SVGA cells; type: cell-based, human
HEK-2C cells = assay: MTS cell viability assay, HEK-2C cells; type: cell-based
pERK = pERK assay by ICW; type: cell-based; conditions: 24 h treatment, no virus
JCPyV [6] = assay: NCC drug screen, In-Cell Western; type: cell-based, JC polyomavirus; conditions: inhibitor 10 μM, SVGA cells, MOI = 0.5 FFU/cell, 72 h, VP1 ICW
Vero cells = assay: MTS cell viability assay, Vero cells; type: cell-based, African green monkey; conditions: vs DMSO control
RPTEC = assay: MTS cell viability assay, RPTEC; type: cell-based, human; conditions: RPTEC 48 h, vs DMSO control
HeLa cells = assay: MTS cell viability assay, HeLa cells; type: cell-based; conditions: HeLa 24 h, vs DMSO control
reovirus [7] = assay: Reovirus infection by FFU infectivity assay; type: cell-based; conditions: HeLa cells, MOI = 300 FFU/cell, 24 h
In short: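 HeLa cells at 70% confluence were pre-treated 1 h at 37°C with test compound in 10% DMEM (triplicate wells). Infection ran 1 h at RT without compound, then cells were refed with compound-containing DMEM for 24 h at 37°C. Cells were PFA-fixed and stained with reovirus antisera (1:500), anti-rabbit secondary and DAPI. % infection was positive over DAPI+ cells per 10X field, 5 fields/well.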

JCPyV [8] = assay: JCPyV-647 attachment by flow cytometry; type: cell-based, JC polyomavirus; conditions: HEK-2C cells pre-treated 1 h, virus on ice 1 h, vs DMSO
JCPyV [9] = assay: JCPyV infectious clone transfection, VP1+ nuclei by FFU assay; type: cell-based, JC polyomavirus; conditions: SVGA cells, TFP 15 μM, day 3 or day 7
In short: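 SVGA cells at 50% confluence were pre-treated 1 h at 37°C with test compound or DMSO. They were transfected with 2 μg/well linearized JC pUC19 (pUC19 control) using Fugene 6 (1.5 μl:1 μg DNA) with compound present. Medium was replaced with 10% MEM after 6 h. Cells were fixed and stained for VP1 (1:40). % VP1+ nuclei was VP1+ over DAPI+ cells at 10X, 5 fields/well.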

reovirus [10] = conditions: ref Mainou, Zamora et al. 2013; cited from earlier work
SARS-CoV-2 [11] = conditions: ref Yuan, Dong et al. 2022; cited from earlier work
[12] = ref Kang, Hong et al. 2017; cited from earlier work
[13] = HEK-2C cells, MOI = 0.5 FFU/cell
[14] = SVGA 48 h, MTS, vs DMSO control
[15] = HEK-2C 48 h, MTS, vs DMSO control
[16] = primary RPTECs, MOI = 2 FFU/cell

COc1ccc(CCN(C)CCCC(C#N)(c2ccc(OC)c(OC)c2)C(C)C)cc1OC (stereo not drawn) [Verapamil]
SV40 infection (SV40 [1]): reduces | MCPyV infection (MCPyV): reduces

NCCCCCCNS(=O)(=O)c1cccc2c(Cl)cccc12 [W-7]
% JCPyV infection (ICW, TAg) (JCPyV [2]; HEK-2C cells): decreased JCPyV infection | % JCPyV infection (ICW, TAg) (JCPyV [2]; SVGA cells): decreased JCPyV infection | % JCPyV infection (FFU, TAg) (JCPyV [3]; [13]): significant reduction of JCPyV infection | % JCPyV infection (FFU, TAg) (JCPyV [3]; SVGA cells, MOI = 1 FFU/cell): significant reduction of JCPyV infection | % SV40 infection (FFU, VP1) (SV40 [4]): significantly reduced | % BKPyV infection (FFU) (BKPyV): significantly reduced | % SARS-CoV-2 infection (FFU, NP) (SARS-CoV-2 [5]): dramatically impaired SARS-CoV-2 infection

COc1ccc2cc1Oc1ccc(cc1)C[C@H]1c3cc(c(OC)cc3CCN1C)Oc1c(OC)c(OC)cc3c1[C@H](C2)N(C)CC3 [Tetrandrine]
Concentration with % Viability ≥ 100% (SVGA cells; human, 48 h): 10 µM | Concentration with % Viability < 80% (HEK-2C cells; human, 48 h): 10 µM | Concentration with % Viability ≥ 90% (HEK-2C cells; human, 48 h): 7 µM | Concentration with % Viability ≥ 95% (HEK-2C cells; human, 48 h): 1 µM | % JCPyV infection (ICW, TAg) (JCPyV [2]; HEK-2C cells): significant reduction in infection | % JCPyV infection (ICW, TAg) (JCPyV [2]; SVGA cells): slight, but not statistically significant, increase | % JCPyV infection (FFU, TAg) (JCPyV [3]; [13]): significantly impaired | % JCPyV infection (FFU, TAg) (JCPyV [3]; SVGA cells, MOI = 1 FFU/cell): not impacted | % SV40 infection (FFU, VP1) (SV40 [4]): potently inhibited | % pERK expression (ICW) (pERK; HEK-2C cells): reduction in pERK levels | % pERK expression (ICW) (pERK; SVGA cells): dramatic increase in pERK | SV40 infection (SV40 [1]): drastically reduced | MCPyV infection (MCPyV): drastically reduced

CCOC(=O)C1=C(C)NC(C)=C(C(=O)OC)C1c1cccc([N+](=O)[O-])c1 (stereo not drawn) [nitrendipine, Nitrendipine]
% JCPyV infection (FFU, TAg) (JCPyV [3]; SVGA cells, MOI = 1 FFU/cell): did not significantly reduce JCPyV infection

O=C1CN(/N=C/c2ccc(-c3ccc([N+](=O)[O-])cc3)o2)C(O)=N1 [dantrolene sodium]
JCPyV infection in NCC drug screen (hit by normalized z-score) (JCPyV [6]): hits | JCPyV infection (ICW validation of screen hits) (JCPyV [2]): did not significantly reduce infection

CN1CCN(CCCN2c3ccccc3Sc3ccc(C(F)(F)F)cc32)CC1 [TFP, trifluoperazine]
JCPyV infection in NCC drug screen (hit by normalized z-score) (JCPyV [6]): hits | Concentration with % Viability < 80% (SVGA cells; [14]): 30 µM | Concentration with % Viability ≥ 90% (SVGA cells; [14]): 20 µM | Concentration with % Viability ≥ 100% (SVGA cells; SVGA 7 days, MTS, vs DMSO control): 15 µM | Concentration with % Viability < 80% (HEK-2C cells; [15]): 30 µM | Concentration with % Viability ≥ 85% (HEK-2C cells; [15]): 20 µM | Concentration with % Viability ≥ 100% (HEK-2C cells; [15]): 7.5 µM | Concentration with % Viability ≥ 100% (Vero cells; Vero 24 h): 10 µM | Concentration with % Viability ≥ 100% (Vero cells; Vero 48 h): 20 µM | Concentration with % Viability < 80% (Vero cells; Vero 72 h): 30 µM | Concentration with % Viability ≥ 100% (Vero cells; Vero 72 h): 15 µM | Concentration with % Viability ≥ 90% (RPTEC): 7.5 µM | Concentration with % Viability ≥ 95% (RPTEC): 5 µM | Concentration with % Viability < 80% (HeLa cells): 15 µM | Concentration with % Viability ≥ 80% (HeLa cells): 10 µM | Concentration with % Viability ≥ 100% (HeLa cells): 7.5 µM | % JCPyV infection (ICW, TAg) (JCPyV [2]; HEK-2C cells): significant reduction in JCPyV infection | % JCPyV infection (ICW, TAg) (JCPyV [2]; SVGA cells): significant reduction in JCPyV infection | % JCPyV infection (FFU, TAg) (JCPyV [3]; [13]): significant reduction of JCPyV infection | % JCPyV infection (FFU, TAg) (JCPyV [3]; SVGA cells, MOI = 1 FFU/cell): significant reduction of JCPyV infection | % JCPyV infection (FFU, TAg) (JCPyV [3]; [16]): significantly reduced JCPyV infection | % SV40 infection (FFU, VP1) (SV40 [4]): significantly reduced | % BKPyV infection (FFU) (BKPyV): significantly reduced | % SARS-CoV-2 infection (FFU, NP) (SARS-CoV-2 [5]): dramatically impaired SARS-CoV-2 infection | % reovirus infection (FFU) (reovirus [7]): not impacted | JCPyV attachment (JCPyV-647, flow cytometry) (JCPyV [8]): no significant difference in JCPyV attachment | % VP1+ nuclei after transfection of JCPyV infectious clone (JCPyV [9]): modest reduction in JCPyV VP1+ cells | reovirus infection (reovirus [10]): not impacted | SARS-CoV-2 infection (SARS-CoV-2 [11]): inhibited | crossing the blood-brain barrier [12]: capable of crossing the blood-brain barrier

CC1(C)O[C@@H]2[C@@H](CO[C@@]3(COS(N)(=O)=O)OC(C)(C)O[C@@H]23)O1 [topiramate]
JCPyV infection in NCC drug screen (hit by normalized z-score) (JCPyV [6]): hits | JCPyV infection (ICW validation of screen hits) (JCPyV [2]): did not significantly reduce infection

Fc1ccc(C(c2ccc(F)cc2)N2CCN(C/C=C/c3ccccc3)CC2)cc1 [flunarizine, Flunarizine]
% JCPyV infection (ICW, TAg) (JCPyV [2]; HEK-2C cells): No significant change in infection | % JCPyV infection (ICW, TAg) (JCPyV [2]; SVGA cells): No significant change in infection | MCPyV infection (MCPyV): blocks infection

COC(=O)C1=C(C)NC(C)=C(C(=O)OC)C1c1ccccc1[N+](=O)[O-] [Nifedipine]
JCPyV infection in NCC drug screen (hit by normalized z-score) (JCPyV [6]): hits | % JCPyV infection (ICW, TAg) (JCPyV [2]; HEK-2C cells): significant reduction | % JCPyV infection (FFU, TAg) (JCPyV [3]; [13]): significantly reduced JCPyV infection | % JCPyV infection (FFU, TAg) (JCPyV [3]; SVGA cells, MOI = 1 FFU/cell): did not reduce JCPyV infection | % JCPyV infection (FFU, TAg) (JCPyV [3]; [16]): significantly reduced JCPyV infection | % SV40 infection (FFU, VP1) (SV40 [4]): did not reduce SV40 infection | % pERK expression (ICW) (pERK; HEK-2C cells): significant reduction in pERK levels | % pERK expression (ICW) (pERK; SVGA cells): significant reduction in pERK levels

COCCOC(=O)C1=C(C)NC(C)=C(C(=O)OC(C)C)C1c1cccc([N+](=O)[O-])c1 (stereo not drawn) [Nimodipine]
JCPyV infection in NCC drug screen (hit by normalized z-score) (JCPyV [6]): hits | % JCPyV infection (ICW, TAg) (JCPyV [2]; HEK-2C cells): modestly reduced | % JCPyV infection (ICW, TAg) (JCPyV [2]; SVGA cells): modestly reduced | % JCPyV infection (FFU, TAg) (JCPyV [3]; SVGA cells, MOI = 1 FFU/cell): did not significantly reduce JCPyV infection
